ChEMBL document CHEMBL2146480, “Discovery of Phenylaminopyridine Derivatives as Novel HIV-1 Non-nucleoside Reverse Transcriptase Inhibitors” (ACS Med Chem Lett, 2012)
Converted amounts (≈) assume the structure as drawn.

How the values were obtained:
[1] = system: Human immunodeficiency virus 1; test: Antiviral activity against wild type HIV1 LAI infected in human CEM174 cells assessed as inhibition of viral replication preincubated for 1 hr prior to viral infection measured after 5 days; format: functional, organism-based; settings: Human immunodeficiency virus 1, LAI
[2] = Cytotoxicity against human CEM174 cells assessed as cell viability; format: cell-based
How it was run: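 Values are geometric means of two determinations, each within 25% of the mean.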

[3] = Solubility of the compound in distilled water; format: physicochemical
How it was run: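 Solubility was measured on the HCl salt in distilled water.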

[4] = Solubility of the compound in distilled water at pH 7.4; format: physicochemical
[5] = Solubility of the compound in distilled water at pH 2.1; format: physicochemical
[6] = target: Human immunodeficiency virus type 1 reverse transcriptase (Human immunodeficiency virus 1, UniProt Q72547); test: Inhibition of RNA-dependent DNA polymerase activity of wild type N-terminal His6x-tagged HIV 1 reverse transcriptase p66/p51 expressed in Escherichia coli (DE3) rosetta cells preincubated for 30 mins by SPA assay
[7] = target: Human immunodeficiency virus type 1 reverse transcriptase (Human immunodeficiency virus 1, UniProt Q72547, K103N); test: Inhibition of RNA-dependent DNA polymerase activity of N-terminal His6x-tagged HIV 1 reverse transcriptase K103N mutant expressed in Escherichia coli (DE3) rosetta cells preincubated for 30 mins by SPA assay
[8] = target: Human immunodeficiency virus type 1 reverse transcriptase (Human immunodeficiency virus 1, UniProt Q72547, Y181C); test: Inhibition of RNA-dependent DNA polymerase activity of N-terminal His6x-tagged HIV 1 reverse transcriptase Y181C mutant expressed in Escherichia coli (DE3) rosetta cells preincubated for 30 mins by SPA assay
[9] = Half life in rat at 1.10 mg/kg, iv and 10.7 mg/kg, po; format: ADME, organism-based; settings: in vivo
How it was run: (§1)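 Both routes were formulated at 1.0 mg/mL in 50% PEG. Parameters reported are Vd, AUCpo, oral bioavailability, clearance and half-life.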

[10] = Volume of distribution in rat at 1.10 mg/kg, iv and 10.7 mg/kg, po; format: ADME, organism-based; settings: in vivo, 1.1 mg/kg; how it was run: as §1
[11] = AUC in rat at 10.7 mg/kg, po; format: ADME, organism-based; set-up: dose 10.7 mg/kg, route oral; settings: plasma; how it was run: as §1
[12] = Oral bioavailability in rat at 10.7 mg/kg; format: ADME, organism-based; settings: in vivo; how it was run: as §1
[13] = Clearance in rat at 1.10 mg/kg, iv and 10.7 mg/kg, po; format: ADME, organism-based; settings: in vivo, 1.1 mg/kg; how it was run: as §1
[14] = Volume of distribution in rat at 0.94 mg/kg, iv and 9.44 mg/kg, po; format: ADME, organism-based; settings: in vivo
How it was run: (§2)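 Rats given a single iv dose of 0.94 mg/kg and a single oral dose of 9.44 mg/kg. Both iv and po formulations were 1.0 mg/mL in 20% HP-β-CD. Vd, oral AUC, F, clearance and t1/2 were derived from plasma exposure.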

[15] = AUC in rat 9.44 mg/kg, po; format: ADME, organism-based; set-up: dose 9.44 mg/kg, route oral; settings: plasma; how it was run: as §2
[16] = Oral bioavailability in rat at 9.44 mg/kg; format: ADME, organism-based; settings: in vivo; how it was run: as §2
[17] = Clearance in rat at 0.94 mg/kg, iv and 9.44 mg/kg, po; format: ADME, organism-based; settings: in vivo; how it was run: as §2
[18] = Half life in rat at 0.94 mg/kg, iv and 9.44 mg/kg, po; format: ADME, organism-based; settings: in vivo; how it was run: as §2
[19] = Induction of CYP3A4 mRNA expression in human Fa2N-4 cells up to 10 uM after 24 hrs; format: ADME, cell-based; settings: fa2n-4, 24 h
[20] = Half life in rat at 1.19 mg/kg, iv and 10.9 mg/kg, po; format: ADME, organism-based; settings: in vivo
How it was run: (§3)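 The iv and po formulation was 1.0 mg/mL in 40% PEG. Vd, AUCpo, F, clearance and t1/2 were derived.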

[21] = Volume of distribution in rat at 1.19 mg/kg, iv and 10.9 mg/kg, po; format: ADME, organism-based; settings: in vivo; how it was run: as §3
[22] = AUC in rat at 10.9 mg/kg, po; format: ADME, organism-based; set-up: dose 10.9 mg/kg, route oral; settings: plasma; how it was run: as §3
[23] = Oral bioavailability in rat at 10.9 mg/kg; format: ADME, organism-based; settings: in vivo; how it was run: as §3
[24] = Clearance in rat at 1.19 mg/kg, iv and 10.9 mg/kg, po; format: ADME, organism-based; settings: in vivo; how it was run: as §3
[25] = system: Human immunodeficiency virus type 1 reverse transcriptase (Human immunodeficiency virus 1), Q72547 [UNDEFINED MUTATION]; test: Resistant ratio of IC50 for HIV 1 reverse transcriptase K103N mutant to IC50 for wild type HIV 1 reverse transcriptase
How it was run: (§4)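 Fold resistance is IC50 against the mutant RT divided by IC50 against wild-type RT. Both IC50s come from the RNA-dependent DNA polymerase inhibition assay, each taken as the geometric mean of two determinations.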

[26] = system: Human immunodeficiency virus 1; test: Resistant ratio of IC50 for HIV 1 reverse transcriptase Y181C mutant to IC50 for wild type HIV 1 reverse transcriptase; how it was run: as §4
[27] = target: Voltage-gated inwardly rectifying potassium channel KCNH2 (Homo sapiens, UniProt Q12809); test: Inhibition of recombinant human ERG channel IKr expressed in CHO cells by patch clamp assay
Chain of Voltage-gated inwardly rectifying potassium channel KCNH2 (Q12809 whole entry): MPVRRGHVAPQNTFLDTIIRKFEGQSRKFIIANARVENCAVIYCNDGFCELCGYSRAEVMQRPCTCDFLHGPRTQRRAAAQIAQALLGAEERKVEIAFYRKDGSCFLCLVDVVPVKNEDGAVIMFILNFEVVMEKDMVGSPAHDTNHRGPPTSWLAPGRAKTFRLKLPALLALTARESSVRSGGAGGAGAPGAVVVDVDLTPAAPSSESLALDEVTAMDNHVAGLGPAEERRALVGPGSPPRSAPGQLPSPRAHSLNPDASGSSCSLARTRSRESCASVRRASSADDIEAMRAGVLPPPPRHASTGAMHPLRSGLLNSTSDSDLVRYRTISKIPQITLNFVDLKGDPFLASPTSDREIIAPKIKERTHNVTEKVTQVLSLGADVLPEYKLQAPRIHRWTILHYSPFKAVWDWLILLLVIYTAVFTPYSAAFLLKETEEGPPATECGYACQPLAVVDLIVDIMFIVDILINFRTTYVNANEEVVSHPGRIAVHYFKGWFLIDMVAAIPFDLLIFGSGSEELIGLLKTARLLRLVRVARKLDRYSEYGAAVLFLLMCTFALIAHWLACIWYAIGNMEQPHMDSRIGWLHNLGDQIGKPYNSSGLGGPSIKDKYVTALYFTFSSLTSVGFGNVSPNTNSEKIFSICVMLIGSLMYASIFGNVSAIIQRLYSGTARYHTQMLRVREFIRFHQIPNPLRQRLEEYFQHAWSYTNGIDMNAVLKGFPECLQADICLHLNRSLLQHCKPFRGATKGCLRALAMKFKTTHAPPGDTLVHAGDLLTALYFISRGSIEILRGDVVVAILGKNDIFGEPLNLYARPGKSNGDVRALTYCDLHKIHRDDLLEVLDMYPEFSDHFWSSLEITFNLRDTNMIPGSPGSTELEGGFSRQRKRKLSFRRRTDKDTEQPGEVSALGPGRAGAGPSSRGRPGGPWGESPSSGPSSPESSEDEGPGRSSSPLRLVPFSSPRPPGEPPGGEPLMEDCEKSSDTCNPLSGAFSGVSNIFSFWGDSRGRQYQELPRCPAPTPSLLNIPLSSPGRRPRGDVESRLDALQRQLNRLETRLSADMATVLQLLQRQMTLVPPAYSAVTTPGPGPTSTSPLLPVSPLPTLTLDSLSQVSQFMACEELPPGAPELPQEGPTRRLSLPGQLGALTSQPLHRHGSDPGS

SMILES: Cc1cccc(-c2cnnc(NCc3cc(-c4ccccc4)[nH]n3)n2)c1
- EC50 [1]: 2300 nM
- CC50 [2]: > 10000 nM

SMILES: Cc1cc(C#N)ccc1-c1ccnc(NCc2n[nH]c(-c3ccccn3)c2Cl)c1.Cl
- solubility [3]: 100 µM

SMILES: Cc1ccccc1-c1ccnc(NCc2cc(-c3ccccc3)[nH]n2)n1
- EC50 [1]: 366 nM
- CC50 [2]: > 10000 nM

SMILES: N#Cc1cc(Cl)cc(Oc2cc(OCc3n[nH]c4nc(N)ccc34)ccc2Cl)c1
- CC50 [2]: > 10000 nM

SMILES: c1ccc(-c2cnnc(NCc3cc(-c4ccccc4)[nH]n3)n2)cc1
- EC50 [1]: 1290 nM
- CC50 [2]: > 10000 nM

SMILES: Cc1ccccc1-c1cncc(NCc2cc(-c3ccccc3)[nH]n2)n1
- EC50 [1]: 910 nM
- CC50 [2]: > 10000 nM

SMILES: Cc1cc(C#N)ccc1-c1ccnc(NCc2cc(-c3ccccc3)[nH]n2)n1
- EC50 [1]: 4.3 nM
- CC50 [2]: > 10000 nM

SMILES: Cc1cc(C#N)ccc1-c1ccnc(NCc2n[nH]c3ncccc23)c1
- EC50 [1]: 1.1 nM
- CC50 [2]: > 10000 nM
- solubility [4]: 3.7 µM (≈ 1.26 µg/mL)
- solubility [5]: > 881 µM
- IC50 [6]: 1.2 nM
- IC50 [7]: 10 nM
- IC50 [8]: 5.6 nM

SMILES: Cc1cc(C#N)ccc1-c1ccnc(NCc2cc(-c3ccccc3)[nH]n2)c1
- EC50 [1]: 0.8 nM
- CC50 [2]: > 10000 nM

SMILES: Cc1cc(C#N)ccc1-c1ccnc(NCc2n[nH]c3nc(N)ccc23)c1
- EC50 [1]: 1.9 nM
- CC50 [2]: > 10000 nM
- solubility [4]: 0.34 µM (≈ 0.121 µg/mL)
- solubility [5]: > 884 µM
- IC50 [6]: 5.9 nM
- IC50 [7]: 36 nM
- IC50 [8]: 16 nM
- half-life [9]: 2.5 h
- Vd [10]: 1.26 L/kg
- AUC [11]: 20 µM·h
- bioavailability [12]: 72%
- clearance [13]: 14 mL/min/kg

SMILES: Cc1ccccc1-c1ccnc(NCc2cc(-c3ccccc3)[nH]n2)c1
- EC50 [1]: 149 nM
- CC50 [2]: > 10000 nM

SMILES: Cc1ccccc1-c1cncc(NCc2cc(-c3ccccc3)[nH]n2)c1
- EC50 [1]: 1200 nM
- CC50 [2]: > 10000 nM

SMILES: Cc1ccc(-c2cnnc(NCc3cc(-c4ccccc4)[nH]n3)n2)cc1
- EC50 [1]: > 10000 nM
- CC50 [2]: > 10000 nM

SMILES: c1ccc(-c2cc(CNc3nncc(-c4cccc5ccccc45)n3)n[nH]2)cc1
- EC50 [1]: 265 nM
- CC50 [2]: > 10000 nM

SMILES: Cc1cc(C#N)ccc1-c1ccnc(NCc2n[nH]c3nc(N)ccc23)c1.Cl
- solubility [3]: > 4220 µM

SMILES: Cc1ccccc1-c1cnnc(NCc2cc(-c3ccccc3)[nH]n2)n1
- EC50 [1]: 124 nM
- CC50 [2]: > 10000 nM

SMILES: Cc1cc(C#N)ccc1-c1ccnc(NCc2n[nH]c(-c3ccccn3)c2Cl)c1
- EC50 [1]: 0.2 nM
- CC50 [2]: > 10000 nM
- solubility [4]: 1.1 µM (≈ 0.441 µg/mL)
- solubility [5]: 132 µM (≈ 52.9 µg/mL)
- IC50 [6]: 3 nM
- IC50 [7]: 16 nM
- IC50 [8]: 7.9 nM
- Vd [14]: 1.1 L/kg
- AUC [15]: 67 µM·h
- bioavailability [16]: 127%
- clearance [17]: 8.2 mL/min/kg
- half-life [18]: 2 h
- Activity [19]: Not Active

SMILES: Cc1cc(C#N)ccc1-c1cncc(NCc2cc(-c3ccccc3)[nH]n2)c1
- EC50 [1]: 16 nM
- CC50 [2]: > 10000 nM

SMILES: Cc1cc(C#N)ccc1-c1cnnc(NCc2cc(-c3ccccc3)[nH]n2)n1
- EC50 [1]: 1.7 nM
- CC50 [2]: > 10000 nM

SMILES: Cc1ccnc2c1NC(=O)c1cccnc1N2C1CC1 [NEVIRAPINE]
- EC50 [1]: 150 nM
- CC50 [2]: > 10000 nM

SMILES: Cc1cc(C#N)ccc1-c1ccnc(NCc2n[nH]c(-c3ccccc3)c2Cl)c1
- EC50 [1]: 6.8 nM
- CC50 [2]: > 10000 nM
- solubility [4]: 2.1 µM (≈ 0.84 µg/mL)
- solubility [5]: 45 µM (≈ 18 µg/mL)
- IC50 [6]: 5.1 nM
- IC50 [7]: 11 nM
- IC50 [8]: 6.3 nM
- half-life [20]: 3.1 h
- Vd [21]: 2.08 L/kg
- AUC [22]: 34 µM·h
- bioavailability [23]: 71%
- clearance [24]: 8.7 mL/min/kg

SMILES: Cc1cc(C#N)ccc1-c1ccnc(NCc2n[nH]c3nc(F)ccc23)c1
- EC50 [1]: 0.35 nM
- CC50 [2]: > 10000 nM
- solubility [4]: 1.8 µM (≈ 0.645 µg/mL)
- IC50 [6]: 1.9 nM
- IC50 [7]: 10 nM
- IC50 [8]: 7.7 nM

SMILES: Cc1cccc(C)c1-c1cnnc(NCc2cc(-c3ccccc3)[nH]n2)n1
- EC50 [1]: 3.2 nM
- CC50 [2]: > 10000 nM

SMILES: Cc1ccccc1-c1cccc(NCc2cc(-c3ccccc3)[nH]n2)c1
- EC50 [1]: 2200 nM
- CC50 [2]: > 10000 nM

SMILES: Cc1ccccc1-c1cccc(NCc2cc(-c3ccccc3)[nH]n2)n1
- EC50 [1]: > 10000 nM
- CC50 [2]: > 10000 nM

SMILES: Cc1cc(C#N)ccc1-c1ccnc(NCc2cc(-c3ccccn3)[nH]n2)c1
- EC50 [1]: 3.6 nM
- CC50 [2]: > 10000 nM
- solubility [4]: 0.71 µM (≈ 0.26 µg/mL)
- solubility [5]: > 545 µM
- IC50 [6]: 10 nM
- IC50 [7]: 134 nM
- Ratio IC50 [25]: 13
- IC50 [8]: 84 nM
- Ratio IC50 [26]: 8.4
- IC50 [27]: 1100 nM
